Assay results as given in ChEMBL document CHEMBL1138529, “Efficacy, pharmacokinetics, and metabolism of tetrahydroquinoline inhibitors of Plasmodium falciparum protein farnesyltransferase” (Antimicrob Agents Chemother, 2007).

Legend:
[1] = Permeability from apical to basolateral side in human Caco-2 cells; format: ADME, cell-based; settings: read-out: permeability
[2] = Inhibition of Plasmodium falciparum protein farnesyltransferase by SPA method
[3] = tested on: Plasmodium falciparum; assay: Antiplasmodial activity against Plasmodium falciparum by [3H]hypoxanthine uptake; format: functional; settings: read-out: ED50 (the source's name)
In short: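 Asynchronous P. falciparum (3D7 or K1) in RPMI 1640 with 20% heat-inactivated human A+ plasma, 0.5% parasitemia and 0.5% hematocrit; compound serially diluted, top final 5 μM, 48 h at 37°C under 5% CO2/5% O2/90% N2, then [8-3H]hypoxanthine 0.3 μCi added for 24 h.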

[4] = tested on: Mus musculus; assay: Toxicity in BALB/c mouse at 50 mg/kg, po; format: organism-based; design: dose 50 mg/kg, route oral; settings: in vivo
[5] = tested on: Rattus norvegicus; assay: Toxicity in Sprague-Dawley rat at 50 mg/kg, po; format: organism-based; design: dose 50 mg/kg, route oral; settings: in vivo
In short: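 Female Sprague-Dawley rats, 10-12 weeks, three per group. 50 mg/kg oral gavage in 3% EtOH-7% Tween 80-90% normal saline. Saphenous vein plasma sampled over time, and animals observed for adverse reactions.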

[6] = Permeability from basolateral to apical side in human Caco-2 cells; format: ADME, cell-based; settings: read-out: permeability
In short: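 Caco-2 clone TC7 grown on laminin-coated porous inserts and used 19-21 days after seeding; integrity checked by TEER and [3H]mannitol flux. Monolayers equilibrated 30 min at 37°C in HBSS/5 mM HEPES pH 7.4. Compound at 50 μM final added to basolateral donor side. Apical receiver sampled at 60 min, 37°C with shaking; LC/MS; Papp calculated from 60-min concentrations.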

Row | SMILES | Papp A→B [1] [×10⁻⁶ cm/s] | IC50 [2] [nM] | EC50 [3] [nM] | Activity [4] | Activity [5] | Papp B→A [6] [×10⁻⁶ cm/s]
1 | C=C(C)C(=O)N1CCC(CN(C2Cc3cc(C#N)ccc3N(Cc3cncn3C)C2)S(=O)(=O)c2ccccn2)CC1 (stereo not given) | 0.5 | 0.6 | 18 | Non-toxic | Non-toxic | 
2 | CC(C)NC(=O)N1CCC(CN(C2Cc3cc(C#N)ccc3N(Cc3cncn3C)C2)S(=O)(=O)c2ccccn2)CC1 (stereo not given) | 0.6 | 0.8 | 13 | Non-toxic | Non-toxic | 
3 | Cn1cncc1CN1CC(N(CC2CCN(C(=O)CNC(=O)OC(C)(C)C)CC2)S(=O)(=O)c2ccccn2)Cc2cc(C#N)ccc21 (stereo not given) | 0.5 | 0.6 | 18 | Non-toxic | Non-toxic | 
4 | Cn1cncc1CN1CC(N(CC2CCN(C(=O)C3CCCC3)CC2)S(=O)(=O)c2ccccn2)Cc2cc(C#N)ccc21 (stereo not given) | 0.5 | 0.6 | 18 | Non-toxic | Non-toxic | 
5 | CN(C)C(=O)N1CCC(CN(C2Cc3cc(C#N)ccc3N(Cc3cncn3C)C2)S(=O)(=O)c2ccccn2)CC1 (stereo not given) | 0.6 | 0.8 | 13 | Non-toxic | Non-toxic | 
6 | Cn1cncc1CN1CC(N(CC2CCN(C(=O)Nc3ccc(Br)cc3)CC2)S(=O)(=O)c2ccccn2)Cc2cc(C#N)ccc21 (stereo not given) | 0.6 | 0.8 | 13 | Non-toxic | Non-toxic | 
7 | Cn1cncc1CN1CC(N(CC(=O)NC(C)(C)C)S(=O)(=O)c2ccccn2)Cc2cc(C#N)ccc21 (stereo not given) |  | 1 | 85 |  |  | 
8 | Cn1cncc1CN1CC(N(CC2CCN(C(=O)NC(C)(C)C)CC2)S(=O)(=O)c2ccccn2)Cc2cc(C#N)ccc21 (stereo not given) | 0.6 | 0.8 | 13 | Non-toxic | Non-toxic | 
9 | Cn1cncc1CN1CC(N(CC2CCN(C(=O)CC(F)(F)F)CC2)S(=O)(=O)c2ccccn2)Cc2cc(C#N)ccc21 (stereo not given) | 0.5 | 0.6 | 18 | Non-toxic | Non-toxic | 
10 | CCC(=O)N1CCC(CN(C2Cc3cc(C#N)ccc3N(Cc3cncn3C)C2)S(=O)(=O)c2ccccn2)CC1 (stereo not given) | 0.5 | 0.6 | 13 | Non-toxic | Non-toxic | 
11 | Cn1cncc1CN1CC(N(CC2CCN(C(=O)C3CC3)CC2)S(=O)(=O)c2ccccn2)Cc2cc(C#N)ccc21 (stereo not given) | 0.5 | 0.6 | 18 | Non-toxic | Non-toxic | 
12 | CC(C)NCC(O)COc1cccc2ccccc12 (stereo not given) [PROPRANOLOL] | 28.9 |  |  |  |  | 83.4
13 | CNC(=C[N+](=O)[O-])NCCSCc1ccc(CN(C)C)o1 [RANITIDINE] | 0.3 |  |  |  |  | 5.6
14 | CCNC(=O)N1CCC(CN(C2Cc3cc(C#N)ccc3N(Cc3cncn3C)C2)S(=O)(=O)c2ccccn2)CC1 (stereo not given) | 0.6 | 0.8 | 13 | Non-toxic | Non-toxic | 
15 | Cn1cncc1CN1CC(N(CC2CCN(C(=O)c3cccs3)CC2)S(=O)(=O)c2ccccn2)Cc2cc(C#N)ccc21 (stereo not given) | 0.5 | 0.6 | 18 | Non-toxic | Non-toxic | 
16 | Cn1cncc1CN1CC(N(CC(=O)NC(C)(C)C)S(=O)(=O)c2cccnc2)Cc2cc(C#N)ccc21 (stereo not given) |  | 10 | 2.7 |  |  | 

Row | SMILES | Papp A→B [1] [×10⁻⁶ cm/s] | IC50 [2] [nM] | EC50 [3] [nM] | Activity [4] | Activity [5] | Papp B→A [6] [×10⁻⁶ cm/s]
17 | Cn1cncc1CN1CC(N(CC2CCN(C(=O)C(C)(C)C)CC2)S(=O)(=O)c2ccccn2)Cc2cc(C#N)ccc21 (stereo not given) | 0.5 | 0.6 | 15 | Non-toxic | Non-toxic | 
18 | Cn1cncc1CN1CC(N(CC2CCN(S(C)(=O)=O)CC2)S(=O)(=O)c2ccccn2)Cc2cc(C#N)ccc21 (stereo not given) | 0.1 | 0.5 | 62 | Non-toxic | Non-toxic | 
19 | CC(=O)N1CCC(CN(C2Cc3cc(C#N)ccc3N(Cc3cncn3C)C2)S(=O)(=O)c2ccccn2)CC1 (stereo not given) | 0.5 | 0.6 | 12 | Non-toxic | Non-toxic | 
20 | CC(C)S(=O)(=O)N1CCC(CN(C2Cc3cc(C#N)ccc3N(Cc3cncn3C)C2)S(=O)(=O)c2ccccn2)CC1 (stereo not given) | 0.1 | 0.5 | 62 | Non-toxic | Non-toxic | 
21 | Cn1cncc1CN1CC(N(CC2CCN(C(=O)N3CCCCC3)CC2)S(=O)(=O)c2ccccn2)Cc2cc(C#N)ccc21 (stereo not given) | 0.6 | 0.8 | 13 | Non-toxic | Non-toxic | 
22 | Cn1cncc1CN1CC(N(CC2CCN(S(=O)(=O)c3ccccc3)CC2)S(=O)(=O)c2ccccn2)Cc2cc(C#N)ccc21 (stereo not given) | 0.1 | 0.5 | 62 | Non-toxic | Non-toxic | 
23 | CCS(=O)(=O)N1CCC(CN(C2Cc3cc(C#N)ccc3N(Cc3cncn3C)C2)S(=O)(=O)c2ccccn2)CC1 (stereo not given) | 0.1 | 0.5 | 62 | Non-toxic | Non-toxic | 
24 | Cn1cncc1CN1CC(N(CC2CCN(C(=O)c3ccco3)CC2)S(=O)(=O)c2ccccn2)Cc2cc(C#N)ccc21 (stereo not given) | 0.5 | 0.6 | 18 | Non-toxic | Non-toxic | 
25 | Cn1cnc(S(=O)(=O)N2CCC(CN(C3Cc4cc(C#N)ccc4N(Cc4cncn4C)C3)S(=O)(=O)c3ccccn3)CC2)c1 (stereo not given) | 0.1 | 0.5 | 62 | Non-toxic | Non-toxic | 
26 | Cn1cncc1CN1CC(N(CC2CCN(C(=O)c3ccccc3)CC2)S(=O)(=O)c2ccccn2)Cc2cc(C#N)ccc21 (stereo not given) | 0.5 | 0.6 | 18 | Non-toxic | Non-toxic | 
27 | Cn1cncc1CN1CC(N(CC2CCN(C(=O)c3ccc(Cl)cc3)CC2)S(=O)(=O)c2ccccn2)Cc2cc(C#N)ccc21 (stereo not given) | 0.5 | 0.6 | 18 | Non-toxic | Non-toxic | 
28 | Cn1cncc1CN1CC(N(CC(=O)NC(C)(C)C)S(=O)(=O)c2ccncc2)Cc2cc(C#N)ccc21 (stereo not given) |  | > 50 | > 5 |  |  | 
29 | CCCC(=O)N1CCC(CN(C2Cc3cc(C#N)ccc3N(Cc3cncn3C)C2)S(=O)(=O)c2ccccn2)CC1 (stereo not given) | 0.5 | 0.6 | 17 | Non-toxic | Non-toxic | 
30 | Cn1cncc1CN1CC(N(CC2CCN(C(=O)N3CCCC3)CC2)S(=O)(=O)c2ccccn2)Cc2cc(C#N)ccc21 (stereo not given) | 0.6 | 0.8 | 13 | Non-toxic | Non-toxic | 
31 | CC(C)C(=O)N1CCC(CN(C2Cc3cc(C#N)ccc3N(Cc3cncn3C)C2)S(=O)(=O)c2ccccn2)CC1 (stereo not given) | 0.5 | 0.6 | 14 | Non-toxic | Non-toxic | 
32 | Cn1cncc1CN1CC(N(CC2CCN(C(=O)CC(C)(C)C)CC2)S(=O)(=O)c2ccccn2)Cc2cc(C#N)ccc21 (stereo not given) | 0.5 | 0.6 | 16 | Non-toxic | Non-toxic | 
